NSD2 inh = inhibitors of human histone methyltransferase NSD2 | O96028 | NSD2 peptide methylation, AlphaScreen, 120 min | inhibition, % at 12.5 µM | actives 0.54% (n = 310,000); in the data active = inhibition above about 50%
Target sequence (O96028 whole entry, looked up): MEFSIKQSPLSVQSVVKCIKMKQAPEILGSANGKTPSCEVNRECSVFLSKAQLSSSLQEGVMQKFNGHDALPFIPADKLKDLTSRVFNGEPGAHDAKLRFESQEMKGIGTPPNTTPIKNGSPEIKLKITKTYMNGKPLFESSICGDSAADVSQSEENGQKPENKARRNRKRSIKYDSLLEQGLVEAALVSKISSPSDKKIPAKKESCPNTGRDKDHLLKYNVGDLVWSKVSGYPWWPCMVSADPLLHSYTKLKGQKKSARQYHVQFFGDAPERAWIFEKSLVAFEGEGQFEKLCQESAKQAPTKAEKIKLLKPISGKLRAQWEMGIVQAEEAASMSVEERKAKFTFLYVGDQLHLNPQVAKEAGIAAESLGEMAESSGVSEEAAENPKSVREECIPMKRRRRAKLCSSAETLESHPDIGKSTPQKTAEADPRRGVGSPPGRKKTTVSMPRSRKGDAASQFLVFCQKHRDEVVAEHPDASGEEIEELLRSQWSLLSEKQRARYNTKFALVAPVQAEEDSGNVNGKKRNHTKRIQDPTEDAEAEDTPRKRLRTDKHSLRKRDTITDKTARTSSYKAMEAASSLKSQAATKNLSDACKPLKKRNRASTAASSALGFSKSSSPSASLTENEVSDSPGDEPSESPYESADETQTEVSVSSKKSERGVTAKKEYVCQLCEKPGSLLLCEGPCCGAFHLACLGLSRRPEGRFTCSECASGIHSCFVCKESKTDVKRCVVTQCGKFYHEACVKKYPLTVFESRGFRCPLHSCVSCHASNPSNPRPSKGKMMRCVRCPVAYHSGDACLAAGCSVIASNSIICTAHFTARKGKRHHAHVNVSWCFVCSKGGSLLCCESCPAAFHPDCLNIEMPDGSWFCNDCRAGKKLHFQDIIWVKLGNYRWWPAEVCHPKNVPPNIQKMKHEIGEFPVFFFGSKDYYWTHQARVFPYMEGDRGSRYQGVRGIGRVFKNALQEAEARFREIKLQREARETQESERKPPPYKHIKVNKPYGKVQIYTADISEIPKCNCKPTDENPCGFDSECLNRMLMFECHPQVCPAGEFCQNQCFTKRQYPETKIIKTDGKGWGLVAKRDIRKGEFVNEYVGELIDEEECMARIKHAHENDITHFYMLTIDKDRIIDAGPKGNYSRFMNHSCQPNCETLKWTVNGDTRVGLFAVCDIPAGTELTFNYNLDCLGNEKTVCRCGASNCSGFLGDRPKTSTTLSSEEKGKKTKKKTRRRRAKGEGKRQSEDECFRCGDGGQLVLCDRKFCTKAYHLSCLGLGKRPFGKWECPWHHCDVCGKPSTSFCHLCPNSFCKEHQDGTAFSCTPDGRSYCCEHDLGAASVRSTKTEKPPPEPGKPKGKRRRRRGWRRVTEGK
N-glyco inh = blocks N-linked glycosylation in D54 reporter cells; D54 ERlucT glycosylation luciferase reporter, 24 h; percent of 100 nM tunicamycin response; reporter increase, % at 12.5 µM; actives 0.23% (n = 360,000); AID 588692;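 active = mean luciferase reporter signal, scaled so untreated is 0 and the glycosylation-blocking control 100, at or above a set limit in every replicate; inconclusive = mean reaches the limit but not every replicate does; inactive = mean below the limit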;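 also: luciferase carries N-glycosylation sites so blocking glycosylation raises the light; 0% = median of neutral control wells and 100% = median of 100 nM tunicamycin wells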
RAD54 branch = inhibitors of human RAD54 branch migration; inhibition, % at 10.4 µM; RAD54 Holliday junction branch migration, FAM/BHQ fluorescence; actives 0.14% (n = 360,000); Q92698;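 active = mean normalized replicate activity at least 40 and at least half of replicates scoring 40 or more; inconclusive = only one of the two criteria met; inactive = mean below 40 and under half of replicates reaching 40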;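 also: 0% = median of neutral control wells and 100% = median of positive control wells; inhibitors cause a drop in the FAM fluorescence signal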
MLL AF4-AF9 inh = inhibitors of human MLL-AF4/AF9 interaction; inhibition, % at 10 µM; AlphaScreen, biotin-AF4 peptide binding to FLAG-AF9; actives 0.47% (n = 350,000);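 active = every replicate reaching a set inhibition limit, whatever the replicate mean, cut at about 25% in these data; inconclusive = mean inhibition reaches that limit but some replicates miss it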;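 also: 0% = plate neutral control median and 100% = total signal loss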
FN deposit inh = fibronectin deposition inhibition; AID 743247; actives 0.086% (n = 350,000); inhibition, % at 12.6 µM; AH1F fibroblasts, Alexa488-fibronectin deposition fluorescence, overnight;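 active = mean inhibition across replicates of 30% or more, regardless of how many single replicates reach that level; inconclusive = mean under 30% yet at least half of replicates reach 30%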;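 also: positive control wells lacked labelled fibronectin entirely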
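Material: AH1F fibroblast monolayer depositing Alexa488-labelled fibronectin into matrix / Amount: 10000 AH1F cells per well / Signal: fluorescence 485/525 nm / Medium: DMEM, 2% serum / Compound: single dose, pinned / Incubation: 1 h cell adhesion before compound, then overnight fibronectin incubation / Reagent: Alexa488-FN, 24 nM final / Read-out: inhibition of fibronectin deposition signal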
RAD52 anneal inh = inhibitors of human RAD52 DNA annealing; P43351; recombinant RAD52 DNA annealing, FRET fluorescence; inhibition, % at 18.7 µM; actives 0.46% (n = 360,000); AID 651710;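 active = every replicate showing at least 50% inhibition; inconclusive = mean inhibition at least 50% but not in every replicate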
* marks the source's active call; other numbers are inactive results; ? = inconclusive; . = not tested or not shown. A selection: hits, their analogues and other compounds. The true share with any hit is near 1.2%.

SMILES	NSD2 inh	N-glyco inh	RAD54 branch	MLL AF4-AF9 inh	FN deposit inh	RAD52 anneal inh
Clc1ccc2c(N/N=C/c3ccc(Br)cc3)ccnc2c1	-2.0	-5.7	-8.3	1.7	-2.7	-8.0
Cc1cc(C)c(S(=O)(=O)/N=C2\C=C(NS(=O)(=O)c3ccccc3)C(=O)c3ccccc32)c(C)c1	43.9	4.7	7.4	-2.0	18.4	-10.6
CSc1nnc(C)c(=O)n1COC(=O)c1cc(Cl)ccc1[N+](=O)[O-]	12.5	0.3	.	5.8	-8.6	-14.0
COc1ccc(CN(C)C[C@@H]2OCCCC[C@H](C)Oc3ccc(NS(=O)(=O)c4ccc(Cl)cc4)cc3C(=O)N([C@H](C)CO)C[C@H]2C)cc1	.	.	2.3	6.1	13.1	57.5*
COc1cccc(NC(=O)Nc2ccc3c(c2)OC[C@H](C)NC[C@@H](C)[C@@H](OC)CN(C)C3=O)c1	.	.	-6.1	13.2	-23.6	73.6*
COc1ncccc1C(=O)NC1CCCc2c1cnn2-c1ccc(C)c(C)c1 (centres undefined)	1.5	0.3	-5.0	-0.2	30.8*	-0.2
O=C(C[C@H]1C[C@H]2c3cc(NC(=O)C4CCC4)ccc3O[C@H]2[C@@H](CO)O1)NCc1ccncc1	.	.	5.8	-1.6	-4.2	2.8
Cn1c2ccccc2c2n[nH]c(=S)nc21	1.5	-0.1	-9.3	-4.4	-2.9	-9.0
COc1ccc(OC)c(Nc2nc(-c3c(C)nc4ncccn34)cs2)c1	1.6	41.9*	15.2	1.5	11.8	-7.3
C[C@@H]1CN([C@H](C)CO)C(=O)c2cc(NC(=O)Nc3ccccc3)ccc2O[C@@H]1CN(C)S(=O)(=O)c1ccc(F)cc1	.	.	1.3	-7.8	7.5	1.5
CC(C)C1N=C(c2ccc3c(c2)OCO3)CC(c2ccccc2O)N1 (centres undefined)	-0.6	37.3*	4.0	.	.	.
COc1ccc(C(=O)NC(=C(Cl)Cl)S(=O)(=O)c2ccc(C)cc2)cc1	0.3	27.1*	-3.6	-2.2	-0.7	-7.8
C[C@@H]1CN([C@@H](C)CO)C(=O)c2cc(NC(=O)CCC(F)(F)F)ccc2O[C@@H](C)CCCCO[C@H]1CN(C)S(=O)(=O)c1cccs1	.	.	-3.9	-1.4	.	-37.2
CO[C@H]1CN(C)C(=O)c2ccc(NC(=O)Nc3c(C)noc3C)cc2OC[C@H](C)N(C)C[C@@H]1C	.	.	.	-3.4	.	7.0
CCCCCCCCCCCCCCCC[n+]1ccc(C(N)=O)cc1	3.8	-12.3	12.5	.	-15.6	.
COc1ccc2c3c([nH]c2c1)[C@H](CO)N(C(=O)CN(C)C)CC31CN(CC2CCCC2)C1	.	.	.	15.3	.	49.3
C[C@H]1CN([C@@H](C)CO)C(=O)c2cc(-c3ccccc3)cnc2O[C@@H]1CN(C)C(=O)c1cccc(F)c1	.	.	.	.	37.7*	.
C[C@@H]1CCCCO[C@H](CN(C)Cc2ccc(Cl)c(Cl)c2)[C@@H](C)CN([C@@H](C)CO)C(=O)c2cc(N(C)C)ccc2O1	.	.	-5.0	60.8*	.	-24.7
COc1ccc2c3c(n(C)c2c1)[C@@H](CO)N(C(=O)Nc1ccc(F)cc1)CC31CCN(Cc2ccccn2)CC1	.	.	.	29.0*	11.0	22.7
C[C@H](CO)N1C[C@H](C)[C@@H](CN(C)Cc2ccc(Oc3ccccc3)cc2)Oc2ccc(N(C)C)cc2C1=O	.	.	-7.5	37.4*	-8.9	-10.7
CNC[C@@H]1Oc2c(NS(C)(=O)=O)cccc2C(=O)N(C)C[C@@H]1C	.	.	.	.	2.9	.
COc1ccc(CN(C)C[C@@H]2Oc3ccc(NC(=O)Nc4ccc5c(c4)OCO5)cc3C(=O)N([C@H](C)CO)C[C@H]2C)cc1	.	.	66.8*	12.6	.	0.7
O=C(C1CCC1)N1CC2(C1)[C@@H](c1ccccc1)[C@@H](CO)N2Cc1ccc(Cl)cc1	.	.	.	3.6	2.4	66.7*
Cc1cc(NCc2ccccc2)cc(=O)n1Cc1ccccc1	-11.3	.	.	.	.	.
CO[C@@H]1CN(C)C(=O)c2ccc(NC(=O)c3ccc(-c4ccccc4)cc3)cc2OC[C@@H](C)NC[C@H]1C	.	.	.	10.7	39.7*	48.0
SMILES	NSD2 inh	N-glyco inh	RAD54 branch	MLL AF4-AF9 inh	FN deposit inh	RAD52 anneal inh
C[C@H](CO)N1C[C@H](C)[C@H](CN(C)Cc2ccc(Cl)c(Cl)c2)Oc2ccc(NS(=O)(=O)c3cccs3)cc2C1=O	.	.	-18.4	-1.4	.	-2.1
Cc1cccc(Sc2c([N+](=O)[O-])ncn2C)c1	3.2	20.1	0.6	.	.	.
Cc1cccn2c(=O)c3cc(C(=O)NCc4ccco4)c(=N)n(CCc4ccccc4)c3nc12	0.5	52.6*	.	4.1	-1.1	-29.8
COc1ccc(C(=O)CC(SCC(NC(C)=O)C(=O)O)c2ccc(Cl)cc2)cc1OC (centres undefined)	6.4	33.2*	-5.2	3.8	5.7	-10.0
COC(=O)c1cc(C(=O)c2ccc(C(C)(C)C)cc2)c[nH]1	3.8	-5.2	-11.2	1.8	42.9*	-2.8
CN(C)C(=O)[C@H]1[C@H](CO)[C@H]2Cn3c(cccc3=O)[C@H]2N1C(=O)C1CCCC1	.	.	.	-5.3	-15.8	-13.6
CSc1nnc(C)c(=O)n1COC(=O)c1ccc([N+](=O)[O-])cc1	-1.0	0.6	.	2.9	31.4*	-13.4
NC(=O)c1c(NC(=O)c2ccncc2)sc2c1CCCC2	1.9	-0.5	.	2.4	3.0	-14.9
Cc1ccc(S(=O)(=O)/N=C2/NC(=O)/C(=C/c3cccnc3)S2)cc1	4.4	0.7	.	.	.	.
COc1cccc(NC(=O)N2CC3(C2)[C@@H](c2ccccc2)[C@@H](CO)N3C(=O)C2CC2)c1	.	.	.	-1.2	3.6	-6.8
CCCNC(=O)Nc1ccc2c(c1)C(=O)N(C)[C@@H]1CC[C@H](CC(=O)NCC3CCCCC3)O[C@H]1CO2	.	.	-0.1	-0.8	-8.5	-4.9
COc1ccccc1C#Cc1ccc2c(c1)[C@@H]1[C@@H](CCN1C(=O)CN1CCOCC1)[C@H](CO)N2	.	.	.	12.9	11.4	6.9
COC(=O)[C@@]1(Cc2ccc(F)cc2)[C@H]2c3cc(C(=O)N4CCCC4)n(CCc4ccccn4)c3C[C@H]2CN1C(=O)c1ccccc1	.	.	.	6.2	43.9*	-7.6
CCOc1nc2c(c(C)nn2-c2ccccc2)c(C)c1CCC(=O)N1CCN(c2ccccn2)CC1	-2.3	.	.	.	.	.
Cc1nn(CC(C)C)c(Cl)c1C(=O)N(c1ccc(Cl)cc1F)S(C)(=O)=O	-2.6	26.3*	9.0	0.3	4.2	-2.4
COc1ccc(Cl)cc1S(=O)(=O)NC(C)C(=O)NCCCN1CCOCC1 (centres undefined)	-1.5	.	.	.	.	.
CN1/C(=C/C(=O)c2cccs2)Sc2ccccc21	-13.2	-7.9	56.1*	.	-3.5	.
COc1ccc(S(=O)(=O)N(C)C[C@@H]2Oc3ccc(NC(=O)Nc4ccc5c(c4)OCO5)cc3C(=O)N([C@@H](C)CO)C[C@H]2C)cc1	.	.	56.6*	7.8	6.8	-4.5
COc1ccc(S(=O)(=O)N(C)C[C@H]2Oc3c(NC(=O)c4cc(C)nn4C)cccc3C(=O)N([C@@H](C)CO)C[C@H]2C)cc1	.	.	-5.7	-16.6	10.0	4.4
Oc1cc(Nc2cccnc2)cc2cccnc12	.	1.2	1.8	39.5*	4.2	-25.7
C[C@H](O)C#Cc1cnc2c(c1)C(=O)N([C@H](C)CO)C[C@@H](C)[C@H](CN(C)C(=O)Cc1ccncc1)O2	.	.	-0.5	.	-2.8	-41.0
CCCN1C[C@@H](C)[C@H](OC)CN(C)C(=O)c2cc(NC(=O)NC3CCCC3)ccc2OC[C@@H]1C	.	.	.	.	-1.7	.
CCN(CC)CCCNC(=O)c1cc(-c2ccccc2)c(N2CCCCC2)s1	11.4	-5.0	13.2	29.2*	0.0	22.3

High-throughput results as filed in PubChem.
